From PubChem
HKDC1 inhibitor – inhibitors of human hexokinase HKDC1 | Q2TB90 | recombinant HKDC1, G6PDH/diaphorase resazurin coupled fluorescence | inhibition, % at 20 µM | 0.16% of 340,000 active;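 active means inhibition above about 35% when tested at 20 µM, limit read from the data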;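 further: plate controls were DMSO wells with enzyme for no effect and DMSO wells lacking enzyme for full effect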
Target sequence (Q2TB90 whole entry, looked up): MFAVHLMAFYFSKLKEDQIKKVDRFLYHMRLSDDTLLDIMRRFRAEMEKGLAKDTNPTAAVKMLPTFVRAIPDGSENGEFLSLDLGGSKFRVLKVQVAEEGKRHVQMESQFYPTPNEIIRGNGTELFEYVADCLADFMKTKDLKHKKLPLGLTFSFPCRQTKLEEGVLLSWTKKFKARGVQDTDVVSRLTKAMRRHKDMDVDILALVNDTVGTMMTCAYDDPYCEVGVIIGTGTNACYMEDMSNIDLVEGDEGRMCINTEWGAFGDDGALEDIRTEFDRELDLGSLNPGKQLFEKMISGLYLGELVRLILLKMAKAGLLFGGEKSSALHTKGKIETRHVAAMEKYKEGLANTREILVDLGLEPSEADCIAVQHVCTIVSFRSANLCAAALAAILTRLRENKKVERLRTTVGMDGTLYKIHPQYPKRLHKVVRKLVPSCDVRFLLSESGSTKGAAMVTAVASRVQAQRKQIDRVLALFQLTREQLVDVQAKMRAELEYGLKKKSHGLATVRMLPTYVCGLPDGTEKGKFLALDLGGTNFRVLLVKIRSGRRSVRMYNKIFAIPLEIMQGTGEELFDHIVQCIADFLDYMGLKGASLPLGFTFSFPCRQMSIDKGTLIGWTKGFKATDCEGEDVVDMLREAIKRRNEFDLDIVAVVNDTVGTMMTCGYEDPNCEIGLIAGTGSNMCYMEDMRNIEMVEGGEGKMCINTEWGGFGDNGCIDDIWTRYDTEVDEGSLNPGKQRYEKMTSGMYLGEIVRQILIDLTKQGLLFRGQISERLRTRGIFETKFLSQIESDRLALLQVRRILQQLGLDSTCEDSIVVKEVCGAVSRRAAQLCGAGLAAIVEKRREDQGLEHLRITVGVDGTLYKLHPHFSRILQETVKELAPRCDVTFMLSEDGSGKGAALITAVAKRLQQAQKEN
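System: Recombinant HKDC1 hexokinase | Amount: HKDC1 at 5 µg/mL | Reagent: Glucose with 1 mM ATP | Doses: Single 20 µM dose | Incubation: Reaction time 90 min, room temperature, protected from light | Signal: Coupled resazurin fluorescence, excitation 525 nm, emission 613 nm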
VIM-2 inh – inhibitors of Pseudomonas aeruginosa VIM-2 metallo-beta-lactamase. AID 1527. purified VIM-2, nitrocefin hydrolysis, epi-absorbance fluorescence. inhibition, % at 5.6 µM. 0.89% of 290,000 active;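 active means inhibition above the mean of all tested compounds plus 3 SD, cutoff set per screening run, cut at about 7.5% in these data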;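 further: red hydrolysis product quenches plate fluorescence so inhibitors raise well fluorescence; 0% = enzyme with DMSO and 100% = DMSO without enzyme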
IMP-1 inhibitor – inhibitors of Pseudomonas aeruginosa IMP-1 metallo-beta-lactamase; purified IMP-1, nitrocefin hydrolysis, epi-absorbance fluorescence; inhibition, % at 5.6 µM; 0.45% of 290,000 active; AID 1556;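 active means inhibition above the mean plus 3 SD of all compounds in the same screening run, cut at about 4.5% in these data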;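 further: 0% = IMP-1 with DMSO and 100% = DMSO wells lacking enzyme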
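System: purified recombinant IMP-1 beta-lactamase. Medium: Zinc- and detergent-supplemented HEPES buffer, pH 7.1. Compound: one 5.6 µM dose […]. Schedule: 15 min preincubation plus 25 min reaction at 25 °C. Technique: Epi-absorbance fluorescence, 480 nm excitation, 530 nm emission.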
PvdQ inh – blocks Pseudomonas aeruginosa PvdQ acylase activity; purified PvdQ acylase, fluorescence plate reader; inhibition, % at 10 µM; 0.063% of 340,000 active; AID 488965; in the data active means inhibition above about 30%, passing the limit was not always enough;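 further: 0% = vehicle neutral wells and 100% = reference inhibitor wells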
ATG4B inh – ATG4B (human) cysteine protease inhibition | Q9Y4P1 | ATG4B cleavage of LC3-PLA2, NBD-HPC fluorescence, 1 h | inhibition, % at 8.33 µM | 0.51% of 340,000 active; in the data active means inhibition above about 40%
MIN6 prolif-1 – MIN6 beta-cell proliferation induction | MIN6 cells proliferation, ATPlite luminescence, 48 h; cells starved in 0.2% serum; 100% = growth in 10% serum | proliferation, % at 10 µM | 0.29% of 330,000 active | AID 2380;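 active means compounds whose signal lies at least 3.5 SD above the mean of all wells on their plate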;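 further: 0% = DMSO-treated cells in low-serum medium and 100% = 10% serum control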
MIN6 prolif-2 – confirmation of inducers of beta-cell replication in MIN6 cells. shares compounds with MIN6 prolif-1. MIN6 beta-cell proliferation, ATPlite luminescence, 48 h; cells kept in 0.2% serum; scaled between 0.2% and 10% serum. proliferation increase, % at 50 µM. 920 tested, under 10 active. AID 463095;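 active means proliferation increase above 40% at any of the four tested concentrations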
Active calls of the source: *; nt = not tested or not shown. The list is not random: actives were taken first. Their share in the collection is about 2%.

SMILES	HKDC1 inhibitor	VIM-2 inh	IMP-1 inhibitor	PvdQ inh	ATG4B inh	MIN6 prolif-1	MIN6 prolif-2
CC1(C)CC(=O)C2=C(C1)N(c1ccc(F)cc1)C(=O)C2(O)C(F)(F)F (stereo not drawn)	-9	2	-3	-12	-1	-4	nt
Cc1nc(N)c(C#N)c(-c2ccccc2)c1C	-4	1	1	-4	-2	5.9*	3
CCOC(=O)C1CCN(C(=O)c2cc3c(-c4ccc(OC)c(OC)c4)nn(C)c3s2)CC1	2	2	-3	5	-26	12*	-4
Cc1cc2nc(C)c(=O)n(C)c2cc1C	-4	3	1	-17	6	7.3*	2
COc1cc(NC(=O)c2ccccc2F)c(OC)cc1NC(=O)CN1CCCCC1	7	-2	-4	-8	8	9.3*	-6
CC(C)CNC(=O)CN1c2cccc3cccc(c23)S1(=O)=O	1	0	-3	-26	-7	-1	nt
COc1cccc2c1c(NC(=O)Nc1ccc(F)cc1F)nn2C	1	-3	-1	-5	-7	6.8*	-3
O=C(NCCN1CCOCC1)c1cc2ccccc2[nH]1	-13	0	0	-12	1	8.2*	0
O=C(c1ccc(COc2ccccc2Br)o1)N1N=C(C(F)F)CC1(O)C(F)F (stereo not drawn)	3	-4	-3	-8	22	0	nt
CCC(C)(C(=O)NC1CCCC1)N(Cc1ccco1)C(=O)Cc1cccs1 (stereo not drawn)	-6	-3	-2	-2	-15	12*	-2
CC1CCCC(C)N1CCCNC(=O)CN1C(=O)c2cccnc2Oc2ccc(Cl)cc21 (stereo not drawn)	2	-1	-2	-2	-6	0	nt
Cc1nc(Nc2cc(F)ccc2C)c2nnn(Cc3ccccc3)c2n1	1	-3	-4	-1	4	1	nt
O=C(NCCCN1CCN(c2ccccc2F)CC1)Nc1ccccc1[N+](=O)[O-]	13	1	-1	10	4	-2	nt
CC1CCCC(C)N1C(=O)c1cccc2c1-c1ccccc1/C2=N/O (stereo not drawn)	4	1	-1	-9	-6	5.5*	-6
CCOC(=O)N/N=C/c1cn(Cc2ccc(F)cc2)c2ccccc12	-3	-1	-2	1	23	2	nt
COCC(=O)Oc1c(S(=O)(=O)c2ccc(C)cc2)c(C)nn1C(C)(C)C	2	0	-2	-26	15	-2	nt
CC(C)C[C@@H](C(=O)N[C@@H](C(=O)O)c1ccccc1)N1C(=O)N2CCc3c([nH]c4ccccc34)[C@@]2(C)C1=O	-1	-1	-5	8	-27	-3	nt
Cc1ccc(OCC(=O)N2CC3(C)CC2CC(C)(C)C3)cc1 (stereo not drawn)	-3	-1	-1	-15	0	6.8*	-6
CC(C)c1ccc(NC(=O)CCNS(=O)(=O)c2cccc3nsnc23)cc1	-11	-3	-3	-4	-19	4.6*	-5
CCOC(=O)c1c(NC(=O)Cc2cccs2)sc(C(=O)N2CCCCC2)c1C	2	-4	-2	-5	0	9.5*	5
Fc1cccc(Nc2nc3ccccc3n3nnnc23)c1	-4	-3	-2	13	-4	13*	4
COCC(=O)Nc1sc2c(c1C(=O)OC)CCCC2	6	0	0	5	2	7.7*	-6
Cc1ccc(Cn2ccc(NC(=O)c3nn(C)cc3[N+](=O)[O-])n2)cc1	-9	-1	-2	-19	-3	0	nt
CCOC(=O)c1c(NC(=O)C2Cc3ccccc3C(=O)O2)sc2c1CCCC2 (stereo not drawn)	0	nt	nt	3	3	-4	nt
COc1ccc(/C=N\NC(=O)CNC(=O)C2COc3ccccc3O2)cc1[N+](=O)[O-] (stereo not drawn)	5	2	0	-10	-8	14*	-1
SMILES	HKDC1 inhibitor	VIM-2 inh	IMP-1 inhibitor	PvdQ inh	ATG4B inh	MIN6 prolif-1	MIN6 prolif-2
COC(=O)c1ccc(N2CCN(C)CC2)c(NC(=O)COc2ccc(C)cc2)c1	1	1	-2	1	-9	11*	-4
C=CCNC(=O)c1c2c(nc3ccccc13)-c1ccccc1CC2	-2	-3	-1	-9	3	7.0*	-4
CCOc1ccccc1N(CC(=O)N1CCCCCC1)S(C)(=O)=O	2	-1	-2	-7	-6	1	nt
CCOC(=O)N1CCC(N2CCCC(C(=O)c3ccc4cc(OC)ccc4c3)C2)CC1 (stereo not drawn)	-9	-2	-1	-8	-8	-2	nt
CC(=O)c1ccc(NC(=O)CN2C(=O)NC(C)(c3ccc4c(c3)OCCO4)C2=O)cc1 (stereo not drawn)	-5	nt	nt	-4	0	-5	nt
O=C(c1ccco1)N1CCCC(c2nc3c(nnn3Cc3c(Cl)cccc3Cl)c(=O)[nH]2)C1 (stereo not drawn)	6	-1	-3	-7	12	8.4*	-6
COc1ccc(C(=O)COC(=O)c2cc([N+](=O)[O-])ccc2N2CCOCC2)c(OC)c1	-1	nt	nt	5	-5	12*	3
O=C(CS(=O)(=O)c1ccc(Br)cc1)N1CCOCC1	-6	-2	-1	-3	-7	11*	-3
O=[N+]([O-])c1cc(-c2ncccn2)cs1	-9	0	-1	-5	-3	1	nt
CCCCc1nnc(NC(=O)C(C)Sc2nc(O)c(Cc3ccccc3)c(=O)[nH]2)s1 (stereo not drawn)	-20	-3	-2	-12	7	-4	nt
CCOC(=O)c1cnc(-n2nc(C)cc2C)nc1Oc1ccccc1F	1	0	-4	nt	1	7.8*	-6
Cc1ccc(CNc2oc(-c3ccco3)nc2C#N)cc1	-1	-2	0	-8	12	0.0*	-6
CC1=NN(C(=O)c2ccccc2F)C(O)(c2ccc(Cl)cc2)C1 (stereo not drawn)	-1	0	-2	-2	-6	-3	nt
Cc1ccc(Sc2nc3ccc(C)cn3c(=O)c2/C=N/O)cc1	-11	-5	-3	-3	-5	-6	nt
Cc1cc(Cn2nc(-c3ccccc3)cc2C(=O)NCC2CC2)on1	0	nt	nt	4	0	8	nt
CCOC(=O)c1c2n(c3ccc(O)cc13)CCC2	-1	-1	0	-16	-10	9.1*	0
CN(C)CCN1C(=O)c2oc3ccc(F)cc3c(=O)c2C1c1ccncc1 (stereo not drawn)	-4	-1	-2	-6	-8	-2	nt
CC(NC(=O)CCCn1cc([N+](=O)[O-])cn1)c1ccccc1 (stereo not drawn)	-4	-5	-4	8	-3	-2	nt
COC(=O)c1cc(NC(=O)c2ccccc2)c(=O)oc1C	-2	-3	-1	-8	1	2	nt
Cc1ccc(N(CC(=O)NCc2ccccn2)S(=O)(=O)c2ccccc2)cc1C	-2	-5	-4	5	8	9.0*	2
